The record followed here is ChEMBL document CHEMBL1123133, “1H-2-Benzopyran-1-one derivatives, microbial products with pharmacological activity. Conversion into orally active derivatives with antiinflammatory and antiulcer activities” (J Med Chem, 1985).

Each structure is given as a SMILES string.

The test system of series [1] is Rattus norvegicus. The series can be described thus: Gastroprotective activity as % protection against stress ulcers in 5 rats after an intraperitoneal dose of 12.5 mg/kg. Type of series: functional. Put shortly:
(§1)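 Stress ulcer by restraint and water immersion: male Wistar rats (160–180 g), fasted 24 h, given test compound po or ip as HCl salt in aqueous glycerin/HCO-60 formulation (1/12/0.05 by weight). Vehicle-only controls. After 1 h, restrained in net cage and immersed in 21 °C water for 6 h. Percent ulcer inhibition calculated; five rats per dose.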

The next series deals with Cavia porcellus. The series can be described thus: Antiinflammatory activity evaluated as Minimum effective oral dose that inhibits dextran UV erythema in guinea pig. The series is classed as functional.
Series [2] can be described thus: Solubility in water, tested as a HCl salt. Type of series: physicochemical. Particulars: read-out: S. Put shortly: (§2)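 HCl salts suspended in excess in water or 10 mM phosphate buffer pH 7.5, sonicated 10 min at 20 °C to saturation, centrifuged; supernatant quantified by HPLC.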
The nature of series [3]: Acute toxicity evaluated as oral lethal dose in rat. The series is classed as organism-based. The note with it: in vivo. The essentials: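 Oral dosing of male Wistar rats (120-140 g), given as HCl salt; LD50 derived from mortality over 7 days.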
Series [4] deals with Rattus norvegicus. Nature of the series: Gastroprotective activity as % protection against stress ulcers in 5 rats after an intraperitoneal dose of 50 mg/kg. Type of series: functional. The essentials: as §1
The test system of series [5] is Rattus norvegicus. The series can be described thus: Gastroprotective activity as % protection against stress ulcers in 5 rats after an oral dose of 12.5 mg/kg. The series is classed as functional. Put shortly: as §1
For series [6], the system named is Rattus norvegicus. Nature of the series: Gastroprotective activity as % protection against stress ulcers in 5 rats after an intraperitoneal dose of 25 mg/kg. The series is classed as functional. Put shortly:
as §1

The test system of series [7] is Rattus norvegicus. The series can be described thus: Antiinflammatory activity evaluated as Minimum effective oral dose that inhibits bradykinin paw edema in rat. The series is classed as functional.
For series [8], the system named is Rattus norvegicus. Nature of the series: Antiinflammatory activity evaluated as Minimum effective oral dose that inhibits carrageenan paw edema in rat. Type of series: functional. For orientation: The carrageenan paw model is a standard test of acute inflammation.
Series [9] relates to Rattus norvegicus. Nature of the series: Antiinflammatory activity evaluated as Minimum effective oral dose that inhibits adjuvant arthritis in rats. Type of series: functional. The essentials:
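Adjuvant arthritis: male Sprague-Dawley rats (180–200 g), 8–10 per group, injected in right hind paw with Mycobacterium butyricum powder in corn oil (0.6 mg/0.1 mL). Oral dosing started 1 h after adjuvant, then daily for 18 days; observed 28 days. Minimum effective dose recorded.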

Series [10] has as its system Rattus norvegicus. Nature of the series: Antiinflammatory activity evaluated as Minimum effective oral dose that inhibits dextran paw edema in rat. Type of series: functional.
Series [11] is described as follows: Solubility in phosphate buffer, tested as a HCl salt. The series is classed as physicochemical. Put shortly:
as §2

Series [12] relates to Rattus norvegicus. Nature of the series: Gastroprotective activity as % protection against stress ulcers in 5 rats after an oral dose of 100 mg/kg. The series is classed as functional. The essentials:
as §1

The subject of series [13] is Rattus norvegicus. The series can be described thus: % recovery of the compound, compound 1 and compound 6a from whole blood of 7 wistar rats after an oral dose of the compound. Particulars: in vivo. Type of series: ADME, organism-based.
Series [14] deals with Rattus norvegicus. Nature of the series: Concentration 5b detected in blood of rat 3 hr after an oral dose of 200 mg/kg of the compound. Type of series: ADME, organism-based. More on the design: dose 200 mg/kg, route oral. The note with it: in vivo. Put shortly:
(§3)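 Male Wistar rats (120–160 g), 5–7 per group, fasted 24 h, given 200 mg/kg orally as aqueous HCl salt formulation (drug/glycerin/HCO-60 1/12/0.05 by weight). Jugular blood taken under ether at 1 or 3 h into citric acid; plasma deproteinized with ethanol (acetone for 5d) and analysed by C18 HPLC at 254 nm. Values recovery-corrected, mean of 6–7 rats.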

Series [15] deals with Rattus norvegicus. Nature of the series: Concentration 5b detected in blood of rat 1 hr after an oral dose of 200 mg/kg of the compound. The series is classed as ADME, organism-based. More on the design: dose 200 mg/kg, route oral. The note with it: in vivo. Put shortly: as §3
For series [16], the system named is Rattus norvegicus. Nature of the series: Gastroprotective activity as % protection against stress ulcers in 5 rats after an oral dose of 25 mg/kg. Type of series: functional. The essentials: as §1
The nature of series [17]: Lipid solubility measured as chloroform-water partition coefficient. The series is classed as physicochemical. The essentials: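 Partition between chloroform and 10 mM phosphate buffer pH 7.5 (1:1 volume); drug at 1 mg/mL initially in aqueous phase, shaken 20 min at 20 °C, centrifuged, both phases quantified by HPLC. HCl salts used.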
Series [18] has as its system Rattus norvegicus. The series can be described thus: Gastroprotective activity as % protection against stress ulcers in 5 rats after an oral dose of 50 mg/kg. The series is classed as functional. Put shortly: as §1
For series [19], the system named is Rattus norvegicus. The series can be described thus: Concentration 6c detected in blood of rat 3 hr after an oral dose of 200 mg/kg of the compound. Particulars: in vivo. The series is classed as ADME, organism-based. Details: dose 200 mg/kg, route oral. The essentials:
(§4)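 Male Wistar rats (120–160 g, 5–7 per group) fasted 24 h, then given 200 mg/kg orally as the HCl salt in a glycerin/HCO-60 formulation (drug/glycerin/HCO-60 1/12/0.05 by weight) in aqueous solution. At 1 or 3 h, jugular blood was citrated and plasma was ethanol-deproteinized, then analysed by reverse-phase HPLC at 254 nm. Values were recovery-corrected from blood spiked at 50 μg/mL and are means of 6–7 rats.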

Series [20] deals with Rattus norvegicus. Nature of the series: Concentration 5c detected in blood of rat 3 hr after an oral dose of 200 mg/kg of the compound. Type of series: ADME, organism-based. Details: dose 200 mg/kg, route oral. The note with it: in vivo. Put shortly:
as §4

The test system of series [21] is Rattus norvegicus. The series can be described thus: Concentration 6c detected in blood of rat 1 hr after an oral dose of 200 mg/kg of the compound. Type of series: ADME, organism-based. Details: dose 200 mg/kg, route oral. Particulars: in vivo. The essentials:
as §4

The subject of series [22] is Rattus norvegicus. Nature of the series: Concentration 5c detected in blood of rat 1 hr after an oral dose of 200 mg/kg of the compound. Particulars: in vivo. More on the design: dose 200 mg/kg, route oral. The series is classed as ADME, organism-based. Put shortly:
as §4

Series [23] has as its system Rattus norvegicus. Nature of the series: Concentration 1 detected in blood of rat 1 hr after an oral dose of 200 mg/kg of the compound; ND is Not Detected. More on the design: dose 200 mg/kg, route oral. Particulars: in vivo. The series is classed as ADME, organism-based. The essentials:
as §3

Series [24] deals with Rattus norvegicus. Nature of the series: Concentration detected in blood of rat 3 hr after an oral dose of 200 mg/kg; ND is Not Detected. Type of series: ADME, organism-based. Details: dose 200 mg/kg, route oral. The note with it: in vivo. Put shortly:
as §3

Series [25] has as its system Rattus norvegicus. The series can be described thus: % recovery from whole blood of 7 wistar rats after an oral dose of the compound. Type of series: ADME, organism-based. The note with it: in vivo.
A short description of series [26]: Concentration detected in blood of rat 1 hr after an oral dose of 200 mg/kg. The series is classed as ADME, organism-based. Details: dose 200 mg/kg, route oral. Put shortly: as §3
Series [27] in a line: Concentration detected in blood of rat 3 hr after an oral dose of 200 mg/kg of the compound. Type of series: ADME, organism-based. More on the design: dose 200 mg/kg, route oral. Put shortly:
as §3

In series [28] the test system is Rattus norvegicus. Nature of the series: % recovery 1 from whole blood of 7 wistar rats after an oral dose of the compound. Type of series: ADME, organism-based. The note with it: in vivo.

As usually defined, the ED50 is the dose that gives a 50% effect, or the effect in half of the subjects. Lower therefore signals an effect at a small dose. The term LD50 denotes the dose expected to kill half of the subjects tested. As for `CCNC1CC(=O)OC1C(O)C(=O)NC(CC(C)C)C1Cc2cccc(O)c2C(=O)O1` (stereo unspecified), the Protection in the series on Rattus norvegicus [1] amounted to 66%; in the series with Rattus norvegicus [4] it was 100%; in the series on Rattus norvegicus [5], 33%; in the series on Rattus norvegicus [6], 76%; in the series with Rattus norvegicus [12], 89%; in the series with Rattus norvegicus [16], 56%. Besides, in the series on Rattus norvegicus [18], the Protection came to 78%. The ED50 was 13 mg/kg with Cavia porcellus, 182 mg/kg with Rattus norvegicus [7], greater than 200 mg/kg in the series on Rattus norvegicus [8] and 47 mg/kg in the series with Rattus norvegicus [10]. Besides, the solubility in series [2] is greater than 100 mg/mL; in series [11], 11 mg/mL. In addition, the LD50 in [3] is 1250 mg/kg. In the series with Rattus norvegicus [9], the EDmin was determined as 20 mg/kg. Further, the Recovery in the series on Rattus norvegicus [13] is listed as 20%. For the same molecule, the Concentration in the series with Rattus norvegicus [14] was 8300 ng/mL; in the series on Rattus norvegicus [15], 17500 ng/mL. The P in series [17] came to 43.

For the molecule `COc1ccc2c(c1)c(CC(=O)O)c(C)n2C(=O)c1ccc(Cl)cc1` [INDOMETHACIN], the ED50 in the series on Cavia porcellus was less than 6 mg/kg; in the series on Rattus norvegicus [7], greater than 25 mg/kg; in the series with Rattus norvegicus [8], 1.3 mg/kg; with Rattus norvegicus [10] it was greater than 25 mg/kg. Also, the EDmin with Rattus norvegicus [9] was 3 mg/kg.

For the molecule `CNc1ccccc1`, the P in [17] was greater than 19.

Regarding `CCCNC1CC(=O)OC1C(O)C(=O)NC(CC(C)C)C1Cc2cccc(O)c2C(=O)O1` (stereo unspecified), the Protection in the series with Rattus norvegicus [1] is reported as 44%; in the series with Rattus norvegicus [4], 89%; in the series on Rattus norvegicus [5], 17%; in the series on Rattus norvegicus [6], 66%; with Rattus norvegicus [12], 100%; in the series with Rattus norvegicus [16] it was 78%. In the series on Rattus norvegicus [18], this molecule yielded a Protection of 94%. Also, the ED50 in the series on Cavia porcellus came to 12 mg/kg; with Rattus norvegicus [7], 69 mg/kg; in the series with Rattus norvegicus [8], 124 mg/kg; in the series on Rattus norvegicus [10] it was 43 mg/kg. For the same molecule, the solubility in series [2] is greater than 100 mg/mL; in series [11], 1.6 mg/mL. Besides, the LD50 in series [3] came out at 1080 mg/kg. In addition, the Concentration with Rattus norvegicus [19] worked out at 3400 ng/mL; in the series with Rattus norvegicus [20] it was 3400 ng/mL; in the series on Rattus norvegicus [21], 6400 ng/mL; with Rattus norvegicus [22], 14200 ng/mL. Further, the EDmin in the series with Rattus norvegicus [9] is 15 mg/kg. Also, the Recovery in the series with Rattus norvegicus [13] was 40%. The P in series [17] was 260.

Regarding `CC(C)C[C@H](NC(=O)[C@@H](O)[C@@H](O)[C@@H](N)CC(=O)O)[C@@H]1Cc2cccc(O)c2C(=O)O1`, the Protection amounted to 78% in the series on Rattus norvegicus [1]; 94% with Rattus norvegicus [4]; 100% in the series with Rattus norvegicus [6]; 17% in the series with Rattus norvegicus [12]; 0% in the series with Rattus norvegicus [16]; 0% in the series with Rattus norvegicus [18]. Moreover, the Concentration entry in the series on Rattus norvegicus [23] and in the series with Rattus norvegicus [24] was “Not detected” in each case. The molecule further came in with a Recovery in the series on Rattus norvegicus [25] of 50%.

In the case of `Cn1cnc2c1c(=O)[nH]c(=O)n2C` [THEOBROMINE], the P in series [17] was 0.1.

Turning to `CC(C)C[C@H](NC(=O)C(O)C1OC(=O)CC1N)[C@@H]1Cc2cccc(O)c2C(=O)O1.Cl` (stereo partly specified), the Protection with Rattus norvegicus [1] is 66%; in the series with Rattus norvegicus [4], 83%; in the series with Rattus norvegicus [6], 83%; in the series on Rattus norvegicus [12], 78%; in the series with Rattus norvegicus [16] it was 44%; in the series with Rattus norvegicus [18] it was 66%. Moreover, in series [26], the concentration at 1 h stood at 800 ng/mL. Besides, the concentration at 3 h in [27] came to 600 ng/mL. The molecule further returned a Recovery in the series on Rattus norvegicus [28] of 50%.

Take `CNCC(=O)O` [SARCOSINE]: the P in series [17] is listed as less than 0.03.
